Changes are numbered by the printed parent chain.
Tests used:
Conditions in all cases: stereoisomer not certain
[1] = target: T1, UniProt Q7TR71
T1 sequence (whole entry): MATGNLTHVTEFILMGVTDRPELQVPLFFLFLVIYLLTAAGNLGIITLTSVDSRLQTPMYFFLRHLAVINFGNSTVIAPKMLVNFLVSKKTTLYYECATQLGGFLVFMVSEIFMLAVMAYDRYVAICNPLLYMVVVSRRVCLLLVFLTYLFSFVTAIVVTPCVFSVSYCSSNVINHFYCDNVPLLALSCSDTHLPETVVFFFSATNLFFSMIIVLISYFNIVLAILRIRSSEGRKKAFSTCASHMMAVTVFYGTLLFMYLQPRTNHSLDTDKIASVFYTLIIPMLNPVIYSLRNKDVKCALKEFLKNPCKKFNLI
In short: (§1)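 Each entry records the cell line, G-protein, co-transfected protein and tags used. Methods varied with the source, often transient luciferase assays in mammalian cell lines. A receptor–molecule pair is called responsive (active) if the original authors judged its signal statistically different from baseline and non-responsive (inactive) otherwise.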

[2] = target: T2, UniProt Q7TR79
T2 sequence (whole entry): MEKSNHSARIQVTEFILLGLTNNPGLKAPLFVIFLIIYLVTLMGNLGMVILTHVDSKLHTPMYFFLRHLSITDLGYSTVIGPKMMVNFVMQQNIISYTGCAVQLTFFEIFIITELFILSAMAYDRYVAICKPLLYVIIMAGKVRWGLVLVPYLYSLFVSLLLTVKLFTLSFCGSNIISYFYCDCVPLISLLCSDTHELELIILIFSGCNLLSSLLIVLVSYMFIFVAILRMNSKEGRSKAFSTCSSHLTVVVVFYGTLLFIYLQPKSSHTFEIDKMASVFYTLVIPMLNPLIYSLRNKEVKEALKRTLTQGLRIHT
In short: as §1

[3] = target: T3, UniProt Q7TRA3
T3 sequence (whole entry): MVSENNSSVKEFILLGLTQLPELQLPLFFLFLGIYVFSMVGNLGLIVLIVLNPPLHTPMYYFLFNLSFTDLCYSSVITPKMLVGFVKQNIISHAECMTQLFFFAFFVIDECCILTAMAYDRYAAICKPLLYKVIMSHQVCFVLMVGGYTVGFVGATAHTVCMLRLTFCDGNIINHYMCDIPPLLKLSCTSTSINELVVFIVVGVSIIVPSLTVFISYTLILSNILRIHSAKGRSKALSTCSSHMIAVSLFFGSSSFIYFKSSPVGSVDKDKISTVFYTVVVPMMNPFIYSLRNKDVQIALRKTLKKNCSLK
In short: as §1

[4] = target: T4, UniProt Q7TRE4
T4 sequence (whole entry): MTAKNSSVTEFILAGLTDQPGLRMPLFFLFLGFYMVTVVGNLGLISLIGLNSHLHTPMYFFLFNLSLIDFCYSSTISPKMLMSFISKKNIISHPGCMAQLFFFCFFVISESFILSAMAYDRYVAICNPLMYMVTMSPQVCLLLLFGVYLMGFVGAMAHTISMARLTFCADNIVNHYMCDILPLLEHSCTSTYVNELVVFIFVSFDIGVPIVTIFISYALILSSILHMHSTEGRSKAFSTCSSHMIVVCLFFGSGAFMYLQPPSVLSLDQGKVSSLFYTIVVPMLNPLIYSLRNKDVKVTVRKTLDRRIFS
In short: as §1

[5] = target: T5, UniProt Q7TRM0
T5 sequence (whole entry): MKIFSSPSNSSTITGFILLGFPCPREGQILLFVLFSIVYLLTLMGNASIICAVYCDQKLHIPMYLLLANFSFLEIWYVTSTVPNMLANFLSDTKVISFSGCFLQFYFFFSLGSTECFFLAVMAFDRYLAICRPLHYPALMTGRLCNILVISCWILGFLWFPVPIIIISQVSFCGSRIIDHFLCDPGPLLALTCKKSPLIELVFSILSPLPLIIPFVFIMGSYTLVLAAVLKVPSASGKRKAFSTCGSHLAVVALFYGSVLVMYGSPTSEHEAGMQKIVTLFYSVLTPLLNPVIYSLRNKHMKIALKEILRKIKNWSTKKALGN
In short: as §1

[6] = target: T6, UniProt Q7TRN9
T6 sequence (whole entry): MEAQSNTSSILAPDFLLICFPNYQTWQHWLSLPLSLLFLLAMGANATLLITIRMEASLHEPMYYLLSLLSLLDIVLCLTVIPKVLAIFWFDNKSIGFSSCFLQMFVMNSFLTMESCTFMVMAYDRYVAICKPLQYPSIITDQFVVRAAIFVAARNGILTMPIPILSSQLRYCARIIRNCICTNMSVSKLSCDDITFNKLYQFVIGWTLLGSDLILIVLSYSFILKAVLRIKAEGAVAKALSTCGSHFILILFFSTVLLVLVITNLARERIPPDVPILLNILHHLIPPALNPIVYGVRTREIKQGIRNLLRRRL
In short: as §1

[7] = target: T7, UniProt Q7TRR8
T7 sequence (whole entry): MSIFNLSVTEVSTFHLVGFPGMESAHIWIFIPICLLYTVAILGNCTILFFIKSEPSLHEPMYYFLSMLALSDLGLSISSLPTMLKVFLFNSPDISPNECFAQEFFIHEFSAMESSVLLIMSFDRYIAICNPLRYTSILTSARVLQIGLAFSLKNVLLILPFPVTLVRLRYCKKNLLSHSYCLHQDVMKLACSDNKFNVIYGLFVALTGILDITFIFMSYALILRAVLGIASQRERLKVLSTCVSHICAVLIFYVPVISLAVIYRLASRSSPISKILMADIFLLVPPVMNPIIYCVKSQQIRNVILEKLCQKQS
In short: as §1

[8] = target: T8, UniProt Q7TRW1
T8 sequence (whole entry): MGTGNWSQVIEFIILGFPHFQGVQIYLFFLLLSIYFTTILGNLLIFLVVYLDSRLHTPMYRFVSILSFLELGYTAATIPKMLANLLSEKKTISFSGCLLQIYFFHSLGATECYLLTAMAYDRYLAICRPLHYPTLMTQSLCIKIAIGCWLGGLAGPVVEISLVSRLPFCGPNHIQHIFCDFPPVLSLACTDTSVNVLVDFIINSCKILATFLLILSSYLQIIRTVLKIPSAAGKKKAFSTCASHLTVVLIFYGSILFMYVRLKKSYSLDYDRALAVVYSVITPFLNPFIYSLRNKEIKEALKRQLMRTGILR
In short: as §1

[9] = target: T9, UniProt Q7TRX0
T9 sequence (whole entry): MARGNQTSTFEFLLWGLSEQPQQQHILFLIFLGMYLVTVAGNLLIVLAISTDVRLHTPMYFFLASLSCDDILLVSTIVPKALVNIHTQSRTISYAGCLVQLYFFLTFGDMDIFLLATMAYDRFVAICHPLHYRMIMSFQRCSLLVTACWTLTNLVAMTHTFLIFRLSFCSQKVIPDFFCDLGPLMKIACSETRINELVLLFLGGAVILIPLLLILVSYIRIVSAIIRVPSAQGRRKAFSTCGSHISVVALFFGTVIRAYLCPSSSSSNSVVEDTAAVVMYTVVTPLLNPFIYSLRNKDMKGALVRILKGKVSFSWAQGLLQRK
In short: as §1

[10] = target: T10, UniProt Q8VEU7
T10 sequence (whole entry): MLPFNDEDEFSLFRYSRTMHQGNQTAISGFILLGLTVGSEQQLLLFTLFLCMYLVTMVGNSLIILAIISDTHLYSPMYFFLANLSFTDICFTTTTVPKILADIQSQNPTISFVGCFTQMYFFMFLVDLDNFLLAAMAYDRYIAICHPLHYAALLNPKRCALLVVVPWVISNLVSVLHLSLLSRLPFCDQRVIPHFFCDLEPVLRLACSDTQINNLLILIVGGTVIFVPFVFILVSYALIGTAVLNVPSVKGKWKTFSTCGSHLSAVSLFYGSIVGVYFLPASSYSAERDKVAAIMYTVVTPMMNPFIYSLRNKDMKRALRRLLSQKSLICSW
In short: as §1

[11] = target: T11, UniProt Q8VF05
T11 sequence (whole entry): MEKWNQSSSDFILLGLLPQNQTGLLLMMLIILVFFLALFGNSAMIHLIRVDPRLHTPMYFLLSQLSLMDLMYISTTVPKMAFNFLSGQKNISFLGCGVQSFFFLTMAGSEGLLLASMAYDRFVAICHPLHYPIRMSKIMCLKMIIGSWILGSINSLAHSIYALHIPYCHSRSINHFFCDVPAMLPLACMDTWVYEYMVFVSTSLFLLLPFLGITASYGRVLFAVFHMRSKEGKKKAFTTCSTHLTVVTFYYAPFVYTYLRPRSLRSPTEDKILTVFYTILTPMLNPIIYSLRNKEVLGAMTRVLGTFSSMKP
In short: as §1

[12] = target: UniProt Q7TR75
In short: as §1

[13] = target: T12, UniProt Q7TRA1
T12 sequence (whole entry): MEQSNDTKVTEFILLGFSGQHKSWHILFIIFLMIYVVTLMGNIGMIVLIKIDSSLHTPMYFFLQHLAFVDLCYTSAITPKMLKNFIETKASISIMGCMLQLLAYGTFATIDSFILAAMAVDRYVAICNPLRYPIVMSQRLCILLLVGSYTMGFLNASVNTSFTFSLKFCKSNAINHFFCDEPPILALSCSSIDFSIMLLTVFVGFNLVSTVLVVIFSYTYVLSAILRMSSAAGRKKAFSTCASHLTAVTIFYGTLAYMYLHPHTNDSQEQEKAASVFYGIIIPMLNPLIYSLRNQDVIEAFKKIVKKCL
In short: as §1

[14] = target: T13, UniProt Q7TRA2
T13 sequence (whole entry): T12 sequence (whole entry) with S18A, I86T, I94F, M95I, S112C, V208L, T219I, V221I, V305A
In short: as §1

[15] = target: UniProt Q7TRB8
In short: as §1

[16] = target: UniProt Q7TS17
In short: as §1

[17] = target: UniProt Q7TS37
In short: as §1

[18] = target: UniProt Q7TS40
In short: as §1

Chain of UniProt Q7TS40 (Q7TS40 as listed by the source): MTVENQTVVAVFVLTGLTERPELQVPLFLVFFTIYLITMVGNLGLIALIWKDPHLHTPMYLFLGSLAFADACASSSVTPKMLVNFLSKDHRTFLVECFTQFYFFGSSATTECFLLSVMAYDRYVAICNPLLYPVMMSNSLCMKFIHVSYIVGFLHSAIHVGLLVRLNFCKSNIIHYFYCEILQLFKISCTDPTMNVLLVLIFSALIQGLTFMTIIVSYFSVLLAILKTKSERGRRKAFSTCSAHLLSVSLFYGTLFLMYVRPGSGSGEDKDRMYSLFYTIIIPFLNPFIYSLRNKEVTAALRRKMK
Chain of UniProt Q7TRB8 (Q7TRB8 as listed by the source): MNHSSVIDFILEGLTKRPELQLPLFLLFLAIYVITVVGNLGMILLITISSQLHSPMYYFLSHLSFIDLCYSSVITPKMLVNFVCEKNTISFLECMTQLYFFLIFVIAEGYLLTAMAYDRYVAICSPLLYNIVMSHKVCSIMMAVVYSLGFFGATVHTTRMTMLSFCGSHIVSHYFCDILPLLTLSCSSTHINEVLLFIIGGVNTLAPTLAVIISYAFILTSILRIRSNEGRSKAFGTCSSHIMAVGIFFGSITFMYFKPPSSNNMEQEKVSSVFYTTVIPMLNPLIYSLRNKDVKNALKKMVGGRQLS
Chain of UniProt Q7TS37 (Q7TS37 as listed by the source): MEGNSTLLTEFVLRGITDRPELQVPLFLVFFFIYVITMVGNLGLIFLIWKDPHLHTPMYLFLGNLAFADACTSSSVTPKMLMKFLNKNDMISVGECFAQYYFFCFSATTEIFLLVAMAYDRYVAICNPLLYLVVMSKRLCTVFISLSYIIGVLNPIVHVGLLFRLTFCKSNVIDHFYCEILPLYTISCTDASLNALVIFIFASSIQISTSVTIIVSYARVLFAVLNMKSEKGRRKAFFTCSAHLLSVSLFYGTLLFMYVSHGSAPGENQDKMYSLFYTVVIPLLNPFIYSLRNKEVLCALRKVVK
Chain of UniProt Q7TS17 (Q7TS17 as listed by the source): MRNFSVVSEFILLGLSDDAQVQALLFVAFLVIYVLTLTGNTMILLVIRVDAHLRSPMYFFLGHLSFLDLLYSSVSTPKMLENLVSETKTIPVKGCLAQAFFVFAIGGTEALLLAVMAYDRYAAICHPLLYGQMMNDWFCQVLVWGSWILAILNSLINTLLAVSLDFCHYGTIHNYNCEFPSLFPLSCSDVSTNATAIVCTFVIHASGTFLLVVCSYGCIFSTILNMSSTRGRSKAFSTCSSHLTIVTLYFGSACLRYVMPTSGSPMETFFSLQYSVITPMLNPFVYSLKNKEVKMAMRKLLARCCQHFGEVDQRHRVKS
Chain of UniProt Q7TR75 (Q7TR75 as listed by the source): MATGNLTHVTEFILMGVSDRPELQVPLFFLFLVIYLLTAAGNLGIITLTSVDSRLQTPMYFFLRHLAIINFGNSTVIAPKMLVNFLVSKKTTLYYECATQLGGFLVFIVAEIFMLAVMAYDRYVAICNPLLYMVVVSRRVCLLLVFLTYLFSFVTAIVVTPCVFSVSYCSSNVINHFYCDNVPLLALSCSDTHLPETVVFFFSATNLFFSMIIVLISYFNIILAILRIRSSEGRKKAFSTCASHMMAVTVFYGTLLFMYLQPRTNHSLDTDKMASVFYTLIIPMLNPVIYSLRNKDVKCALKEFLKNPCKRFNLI

Compound: CCCCC(=O)O
- odorant receptor agonist call [1]: inactive
- odorant receptor agonist call [2]: inactive
- odorant receptor agonist call [3]: inactive
- odorant receptor agonist call [4]: inactive
- odorant receptor agonist call [5]: inactive
- odorant receptor agonist call [6]: inactive
- odorant receptor agonist call [7]: inactive
- odorant receptor agonist call [8]: inactive
- odorant receptor agonist call [9]: inactive
- odorant receptor agonist call [10]: inactive
- odorant receptor agonist call [11]: inactive

Compound: CCCCOC=O
- odorant receptor agonist call [1]: inactive
- odorant receptor agonist call [2]: inactive
- odorant receptor agonist call [3]: inactive
- odorant receptor agonist call [4]: inactive
- odorant receptor agonist call [8]: inactive
- odorant receptor agonist call [9]: inactive
- odorant receptor agonist call [10]: inactive
- odorant receptor agonist call [11]: inactive

Compound: CCCCCCCCCS
- odorant receptor agonist call [1]: inactive
- odorant receptor agonist call [2]: inactive
- odorant receptor agonist call [3]: inactive
- odorant receptor agonist call [4]: inactive
- odorant receptor agonist call [8]: inactive
- odorant receptor agonist call [9]: inactive
- odorant receptor agonist call [10]: inactive
- odorant receptor agonist call [11]: inactive

Compound: O=C1CCOc2ccccc21
- odorant receptor agonist call [1]: active
- odorant receptor agonist call [12]: active
- odorant receptor agonist call [2]: inactive
- odorant receptor agonist call [13]: inactive
- odorant receptor agonist call [14]: inactive
- odorant receptor agonist call [3]: active
- odorant receptor agonist call [15]: inactive
- odorant receptor agonist call [4]: inactive
- odorant receptor agonist call [8]: inactive
- odorant receptor agonist call [9]: inactive
- odorant receptor agonist call [16]: active
- odorant receptor agonist call [17]: active
- odorant receptor agonist call [18]: inactive
- odorant receptor agonist call [10]: inactive
- odorant receptor agonist call [11]: active

Compound: CCCCCCCCCC(=O)[O-].[H+]
- odorant receptor agonist call [1]: inactive
- odorant receptor agonist call [2]: inactive
- odorant receptor agonist call [3]: inactive
- odorant receptor agonist call [4]: inactive
- odorant receptor agonist call [8]: inactive
- odorant receptor agonist call [9]: inactive
- odorant receptor agonist call [10]: inactive
- odorant receptor agonist call [11]: inactive

Compound: CCCCCCC(C)=O
- odorant receptor agonist call [1]: inactive
- odorant receptor agonist call [2]: inactive
- odorant receptor agonist call [3]: inactive
- odorant receptor agonist call [4]: inactive
- odorant receptor agonist call [8]: inactive
- odorant receptor agonist call [9]: inactive
- odorant receptor agonist call [10]: inactive
- odorant receptor agonist call [11]: inactive

Compound: CCC(=O)C(=O)CC
- odorant receptor agonist call [1]: inactive
- odorant receptor agonist call [2]: inactive
- odorant receptor agonist call [3]: inactive
- odorant receptor agonist call [4]: inactive
- odorant receptor agonist call [8]: inactive
- odorant receptor agonist call [9]: inactive
- odorant receptor agonist call [10]: inactive
- odorant receptor agonist call [11]: active

Compound: C=C(C)C1CCC(C)C(=O)C1 (stereo not given)
- odorant receptor agonist call [1]: inactive
- odorant receptor agonist call [2]: inactive
- odorant receptor agonist call [3]: inactive
- odorant receptor agonist call [4]: inactive
- odorant receptor agonist call [8]: inactive
- odorant receptor agonist call [9]: inactive
- odorant receptor agonist call [10]: inactive
- odorant receptor agonist call [11]: active

Compound: CCCCCCO
- odorant receptor agonist call [1]: inactive
- odorant receptor agonist call [2]: inactive
- odorant receptor agonist call [3]: inactive
- odorant receptor agonist call [4]: inactive
- odorant receptor agonist call [6]: inactive
- odorant receptor agonist call [7]: inactive
- odorant receptor agonist call [8]: inactive
- odorant receptor agonist call [9]: inactive
- odorant receptor agonist call [10]: inactive
- odorant receptor agonist call [11]: inactive

Compound: CC(=O)OCc1ccccc1
- odorant receptor agonist call [1]: inactive
- odorant receptor agonist call [2]: inactive
- odorant receptor agonist call [3]: inactive
- odorant receptor agonist call [4]: inactive
- odorant receptor agonist call [8]: inactive
- odorant receptor agonist call [9]: inactive
- odorant receptor agonist call [10]: inactive
- odorant receptor agonist call [11]: active

Compound: CC(C)=CCCC(C)=CCO
- odorant receptor agonist call [1]: inactive
- odorant receptor agonist call [2]: inactive
- odorant receptor agonist call [3]: inactive
- odorant receptor agonist call [4]: inactive
- odorant receptor agonist call [8]: inactive
- odorant receptor agonist call [9]: inactive
- odorant receptor agonist call [10]: inactive
- odorant receptor agonist call [11]: inactive

Source: the M2OR odorant receptor database
